PMC12318036 (Nature Communications, 2025)

Tests used:
TPCs = experiment: Cell; type: cell-based, human; details: forskolin, then H89 2HCl (10 μM), then (S)-(-)-Bay K8644 (10 μM); F-actin, p-MLC2^Ser15, collagen contraction; n = 3
Method in brief: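 A commercial collagen gel contraction kit was used. Harvested pericytes (5 × 10^6) were mixed 1:4 v/v with collagen solution and polymerised at 37 °C for 1 h. Medium was then added over each lattice and gels were incubated for 2 days. Gel size (contraction index) was measured at 48 h by image analysis.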

[1] = test system: L-type calcium channel in TPCs; experiment: Calcium imaging; type: cell-based, human; details: H89 2HCl 10 μM; Fluo-4AM; n = 3
[2] = test system: intracellular calcium of TPCs; experiment: Intravital GCaMP6 calcium imaging in TPCs treated with U46619; type: in vivo, mouse; details: PC^lin-KO-GCaMP6 mice compared with PC^lin-GCaMP6 mice; n = 6
tumor vessels [3] = experiment: Two-photon vasoconstriction assay of tumor vessels exposed to U46619; type: in vivo, mouse; details: MC-38-luc-LM3 orthotopic tumor, two-photon microscopy, U46619 10 min; n = 6
tumor vessels [4] = experiment: Intravital imaging of RBC velocity and vessel diameter change post-U46619; type: in vivo, mouse; details: n = 6
Method in brief: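 Tumor-bearing mice received FITC-dextran i.v. before imaging. The exposed tumor was viewed with a 4× objective. A rapid line scan (735 lines per second) bisected the central axis of the capillary lumen, so that moving RBCs appeared as oblique shadows. Blood velocity was derived as Δx/Δt.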

Row | SMILES | contraction of TPCLM^gNKX2-3+PDE1C (TPCs) | calcium currents in TPCNM^NKX2-3+siPDE1C [1] | forskolin-increased calcium currents in TPCLM^siNKX2-3+PDE1C [1] | response of intracellular Ca^2+ of TPCs to U46619 [2] | change of capillary diameter after U46619 treatment, PC^lin mice (tumor vessels [3]) | reduction of capillary diameter after U46619 treatment, PC^lin-KO mice (tumor vessels [3]) | tumor blood velocity after exposure to U46619, PC^lin-KO mice (tumor vessels [4]; compared with before treatment) | vascular diameter after exposure to U46619, PC^lin-KO mice (tumor vessels [4]; compared with before treatment) | tumor blood velocity and vascular diameter before and post-treatment with U46619, PC^lin mice (tumor vessels [4])
1 | Cl.Cl.O=S(=O)(NCCNC/C=C/c1ccc(Br)cc1)c1cccc2cnccc12 [H89 2HCl] | suppressed | reduced calcium currents | reversed |  |  |  |  |  | 
2 | CCCCC[C@H](O)/C=C/[C@@H]1[C@@H](C/C=C\CCCC(=O)O)[C@H]2CO[C@@H]1C2 [U46619, 9,11-dideoxy-9α,11α-methanoepoxy prostaglandin F2α] |  |  |  | significantly increased | no obvious change | ~ 20% | significantly decreased | significantly decreased | no significant difference
